Measurements reported in ChEMBL document CHEMBL4622992, “New Polyaminoisoprenyl Antibiotics Enhancers against Two Multidrug-Resistant Gram-Negative Bacteria from Enterobacter and Salmonella Species” (J Med Chem, 2020).
Where a SMILES comes first, the peptide text is derived from it. Bridges are numbered along the chain shown (N, C = ends). [ ]: non-standard residue; d: D form. The star is where a group is joined. X1 = CC[C@H](C)CCCCC(=O)*; βNA = c1ccc2cc(N*)ccc2c1; Dab = NCC[C@H](N)C(=O)O

How the values were obtained:
[1] = tested on: Salmonella typhimurium; assay: Potentiation of nalidixic acid-induced antibacterial activity against Salmonella enterica subsp. enterica serovar Typhimurium BN10055 assessed as ratio of the nalidixic acid alone MIC to […] in presence of MIC/4 level of compound incubated for 18 hrs; type: functional
Procedure, shortened: (§1)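 Broth microdilution in MH broth, 10^5 CFU inoculum, two-fold antibiotic dilutions, with or without compound at MIC/4. MIC is the lowest concentration with no visible growth after 18 h at 37°C. Gain is antibiotic MIC alone divided by MIC with compound. MICs repeated in at least three independent experiments; up to 5% DMSO.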

[2] = Toxicity in CHO cells assessed as reduction in cell viability incubated for 24 hrs by WST1 assay; type: cell-based; details: Chinese hamster (Cricetulus griseus)
Procedure, shortened: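 CHO-K1 cells in McCoy's 5A with 10% FCS, exposed in triplicate to 30–1200 μM compound for 24 h at 37°C. After PBS washes, 30 min in medium with 10% WST-1; absorbance at 450 nm. IC50 is the concentration giving 50% loss of viable cells.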

[3] = tested on: Salmonella typhimurium; assay: Potentiation of doxycycline-induced antibacterial activity against Salmonella enterica subsp. enterica serovar Typhimurium BN10055 assessed as ratio of the doxycycline alone MIC to doxycycline MIC in presence of MIC/4 level of compound incubated for 18 hrs; type: functional; procedure, shortened: as §1
[4] = tested on: Klebsiella aerogenes; assay: Potentiation of nalidixic acid-induced antibacterial activity against Enterobacter aerogenes Ea289 assessed as ratio of the nalidixic acid alone MIC to nalidixic acid MIC in presence of MIC/4 level of compound incubated for 18 hrs
[5] = tested on: Salmonella typhimurium; assay: Potentiation of chloramphenicol-induced antibacterial activity against Salmonella enterica subsp. enterica serovar Typhimurium BN10055 assessed as ratio of the chloramphenicol alone MIC to […] in presence of MIC/4 level of compound incubated for 18 hrs; type: functional; procedure, shortened: as §1
[6] = tested on: Klebsiella aerogenes; assay: Potentiation of doxycycline-induced antibacterial activity against Enterobacter aerogenes Ea289 assessed as ratio of the doxycycline alone MIC to doxycycline MIC in presence of MIC/4 level of compound incubated for 18 hrs; type: functional; procedure, shortened: as §1
[7] = tested on: Salmonella typhimurium; assay: Potentiation of erythromycin-induced antibacterial activity against Salmonella enterica subsp. enterica serovar Typhimurium BN10055 assessed as ratio of the erythromycin alone MIC to erythromycin MIC in presence of MIC/4 level of compound incubated for 18 hrs; type: functional; procedure, shortened: as §1
[8] = tested on: Klebsiella aerogenes; assay: Potentiation of chloramphenicol-induced antibacterial activity against Enterobacter aerogenes Ea289 assessed as ratio of the chloramphenicol alone MIC to […] in presence of MIC/4 level of compound incubated for 18 hrs; type: functional; procedure, shortened: as §1
[9] = tested on: Klebsiella aerogenes; assay: Potentiation of erythromycin-induced antibacterial activity against Enterobacter aerogenes Ea289 assessed as ratio of the erythromycin alone MIC to erythromycin MIC in presence of MIC/4 level of compound incubated for 18 hrs
[10] = Toxicity index, ratio of IC50 for toxicity in CHO cells to concentration of test compound causing at least 8 times decrease of MIC of almost 3 antibiotics (chloramphenicol/nalidixic acid/doxycycline/erythromycin ) against Enterobacter aerogenes Ea289; type: cell-based; details: hamster, pooled result: one value given for 2 cell lines, strains, targets or settings
[11] = tested on: Klebsiella aerogenes; assay: Potentiation of chloramphenicol-induced antibacterial activity against Enterobacter aerogenes Ea289 assessed as efficiency index by measuring sum of gain factor for each test compound reported for chloramphenicol/nalidixic acid/doxycycline/erythromycin and divided by concentration of test compound; type: functional; details: pooled result: one value given for 2 cell lines, strains, targets or settings
Procedure, shortened: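 Gain factors (antibiotic MIC alone / MIC with compound at MIC/4; broth dilution, 18 h, 37°C) for erythromycin, doxycycline, nalidixic acid and chloramphenicol are summed, then divided by the compound concentration used in the assay.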

[12] = tested on: Klebsiella aerogenes; assay: Inhibition of AcrAB-TolC in Enterobacter aerogenes Ea289 assessed as retention of 1,2'diNA dye within bacterial membranes at 100 uM relative to control; set-up: scale not given: the % may be the effect or the level left
Procedure, shortened: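 Stationary-phase cells at OD600 0.25 in potassium phosphate buffer pH 7.0 with CCCP 5 µM, loaded overnight with 1,2'-diNA 32 µM at 37°C, washed, compound added at 100 µM. Glucose 50 mM added at 300 s to energize efflux. Fluorescence (ex 370/em 420 nm) read every 30 s at 37°C; PAβN 100 µM as reference.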

[13] = tested on: Klebsiella aerogenes; assay: Induction of cell transmembrane potential disruption in Enterobacter aerogenes Ea289 assessed as membrane potential by measuring fluorescence level at 100 uM by [DiSC3(5)] based assay (reference value: 0.2%)

Compound	Ratio [1]	IC50 at 24 h [2] [µM]	Ratio [3]	Ratio [4]	Ratio [5]	Ratio [6]	Ratio [7]	Ratio [8]	Ratio [9]	selectivity ratio [10]	Activity_index [11]	Activity [12] [%]	Activity [13] [%]
CC(C)=CCC/C(C)=C\CCC(C)=CCNCCCCCN	16	38.4	16	8	8	64	2	16	32				
CC(C)=CCCC(C)=CCNCCCN1CCOCC1	1	> 150	2	1	2	2	1	1	1				
CC(C)=CCC/C(C)=C\CCC(C)=CCNCCCNCCCN	64	30.2	32	8	8	32	8	8	64	3.86	3.58		
CC(C)=CCCC(C)=CCNCCCN(C)CCCN	32	> 150	16	8	16	16		16	32	0.06	0.01		
CC(C)=CCCC(C)=CCNCCCN1CCCC1	4	> 150	2	2	2	2	1	1	1				
CC(C)=CCC/C(C)=C\CCC(C)=CCNCCCOCCCCOCCCN	16	> 150	8	2	4	8	4	4	2				
CCN(CC)CCCNCCCNCC=C(C)CCC=C(C)C	64	30.9	32	8	16	32	8	16	32	1.98	1.66		
CC(C)=CCC/C(C)=C\CCC(C)=CCNCCCN1CCOCC1	32	57.6	16	8	8	32	4	8	16				
CC(C)=CCC/C(C)=C\CCC(C)=CCNCCCN(C)CCCN	128	10.5	64	32	16	64	8	8	128	1.34	7.17		
CC(C)=CCCC(C)=CCNCCN	16	36.2	16	4	8	32	1	4	4				
CC(C)=CCCC(C)=CCNCCCNCCCCNCCCN	64	> 150	16	16	16	16	2	8	4	4.8	0.57		
CC(C)=CCC/C(C)=C\CCC(C)=CCNCCCN1CCN(CCCN)CC1	64	33.8	32	32	8	128	4	8	128				
CC(C)=CCCC(C)=CCNCCCN1CCCC1=O	1	> 150	1	1	1	2	1	1	2				
CC(C)=CCC/C(C)=C\CCC(C)=CCNCCCN	128	32.1	32	16	32	64	64	16	256				
CC(C)=CCC/C(C)=C\CCC(C)=CCNCCCNCCCCNCCCN	64	143	8	32	32	16		16	8	9.15	1.61		
CC(C)=CCC/C(C)=C\CCC(C)=CCNCCCN(CCCN)CCCN	128	> 150	8	16	16	16	1	32	4	19.2	3.54		
CC(C)=CCC/C(C)=C\CCC(C)=CCNCCCCN	64	18.1	16	16	8	64	4	16	256				
N=C(N)NCCC[C@H](NC(=O)[C@@H](N)Cc1ccccc1)C(=O)Nc1ccc2ccccc2c1 [PABETAN] (H-Phe-Arg-βNA)	64		16	8	8	16	8	16	8			25	
CC(C)=CCC/C(C)=C\CCC(C)=CCNCCNCCNCCNCCN	16	43.5	4	16	8	32	1	8	8	5.37	1.49		
CC(C)=CCC/C(C)=C\CCC(C)=CCNCCN	64	32.3	32	8	8	8	32	4	128				
CC(C)=CCCC(C)=CCNCCCN	32	> 150	16	8	8	16		8	32				
CC(C)=CCC/C(C)=C\CCC(C)=CCNCCCN1CCCC1	128	85.3	32	16	16	32	16	16	64				
CC[C@H](C)CCCCC(=O)N[C@@H](CCN)C(=O)N[C@H](C(=O)N[C@@H](CCN)C(=O)N[C@H]1CCNC(=O)[C@H]([C@@H](C)O)NC(=O)[C@H](CCN)NC(=O)[C@H](CCN)NC(=O)[C@H](CC(C)C)NC(=O)[C@@H](Cc2ccccc2)NC(=O)[C@H](CCN)NC1=O)[C@@H](C)O (X1-[Dab]T[Dab][Dab][Dab][dF]L[Dab][Dab]T; lactam 4-C)													14
